# Compound activity (PubChem BioAssay)
# Sampled rows, rich in hits. Any-hit rate of the full collection: about 3.8%.
# MrgX1 ag: agonists of human MrgX1 receptor, primary screen, HEK293 cells, Fluo-4 calcium flux | Mas-related G-protein coupled receptor member X1 (Homo sapiens), Q96LB2 | B-score at 10 µM | 0.44% of 310,000 active | Fluo-4 calcium fluorescence, agonist mode; active compounds read high;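 active = calcium response B-score plate-corrected fluorescence ratio at least 3 library SD, with starting fluorescence B-score inside 5 SD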
#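 System: HEK293 cells stably expressing human MrgX1 receptor; Dosing: test compound in the initial addition of three; Schedule: overnight plating, then 30 min 37 °C plus 30 min room-temperature dye loading; Detection: kinetic calcium dye fluorescence, Fluo-4 NW; Controls: per-plate positive and negative controls for Z′ factor.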
# Lipid droplet: inhibitors of hepatocyte lipid droplet formation, primary screen, imaging, high-throughput imaging, BODIPY stain. AID 1656, 2009. AML12 mouse hepatocytes, oleate lipid droplets. 0.4% of 240,000 active. inhibition, % at 6.5 µM;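 active = lipid droplet intensity inhibited by at least 50%, with more than 500 cells counted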
#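 Assay system: AML12 hepatocytes (mouse) / Also added: 100 µM oleic acid challenge / Times: overnight treatment with compound plus oleate / Detection: high-content imaging of BODIPY-stained droplets and DAPI nuclei / Evaluation: % inhibition of lipid droplet signal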
# RGS4 inh: RGS4 inhibitors, primary screen, cell-based, HEK293 M3R inducible RGS4, calcium flux | Regulator of G-protein signaling 4 (Homo sapiens), P49798 | Fluo-4 calcium flux; active compounds read high; triggered by carbachol at its EC20 | B-score at 10 µM | 0.45% of 310,000 active;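 active = B-score, a plate-corrected calcium signal, over three deviations above library mean, with baseline fluorescence within five deviations of library mean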;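 also: RGS4 expression induced by doxycycline in cells with stable M3 receptor; B-score is computed from the integrated fluorescence ratio over baseline after carbachol; higher B-score means a larger calcium signal and so more RGS4 inhibition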
# Target sequence (P49798 whole entry, looked up): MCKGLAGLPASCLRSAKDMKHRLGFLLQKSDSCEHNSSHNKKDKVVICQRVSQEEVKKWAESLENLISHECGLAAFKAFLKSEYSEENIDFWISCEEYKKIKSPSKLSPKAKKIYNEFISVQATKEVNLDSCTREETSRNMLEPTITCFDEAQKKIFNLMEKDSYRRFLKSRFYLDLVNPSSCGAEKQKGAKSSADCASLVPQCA
# MrgX1 antag: antagonists of human MrgX1 receptor, primary screen, HEK293 cells, Fluo-4 calcium flux; BAM8-22 antagonism; active compounds read low; B-score at 10 µM; 1.3% of 310,000 active;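 active = calcium-response B-score plate-corrected more than 3 library SD below zero, starting fluorescence within 5 deviations, no agonist response on first addition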;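 also: peak minus trough fluorescence over baseline after final BAM8-22 challenge near maximal dose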
# MrgX1 allo act: positive allosteric modulators of MrgX1, primary screen, HEK293 cells, Fluo-4 calcium flux; 0.63% of 310,000 active; FDSS; active compounds read high; Mas-related G-protein coupled receptor member X1 (Homo sapiens), Q96LB2; B-score at 10 µM;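 active = plate-corrected calcium response at least 3 library SD above typical, normal starting fluorescence, not activating the receptor alone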;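 also: compound read alongside a low EC10 to EC30 dose of BAM8-22 agonist; peak minus trough fluorescence over baseline measured at the second addition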
# RGS4 pot: RGS4 potentiators or activators, primary screen, cell-based, HEK293 M3R inducible RGS4, calcium flux; B-score at 10 µM; carbachol calcium flux Fluo4; active compounds read low; 0.92% of 310,000 active;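 active = B-score of the integrated calcium signal more than 4 SD below the library mean, with starting fluorescence not abnormally high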;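 also: negative B-score means reduced calcium response which marks RGS4 activation or potentiation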
#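 Material: M3R-expressing HEK293 line, RGS4 induced by doxycycline | Schedule: Overnight RGS4 induction, 30 min dye load 37 °C, 20 min compound RT | Measured by: Fluo4 fluorescence kinetic imaging of calcium | Read-out: Integrated calcium ratio converted to B score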
# RGS4 block valid: enhanced carbachol calcium response, M3R/RGS4 cells, RGS4 inhibitor project, cell-based, validation screen, HEK293 M3R/RGS4, calcium flux | shares compounds with RGS4 inh | carbachol calcium Fluo-4 fluorescence; carbachol added at its EC20; 0 = buffer wells, 100 = carbachol control | calcium response, % at 10 µM | 65% of 1,700 active | AID 492999, 2010;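 active = duplicate-averaged calcium response above the buffer-only control mean plus 5 SD of those controls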;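 also: integrated fluorescence ratio F max minus min over baseline F0; higher response in RGS4-induced cells means RGS4 inhibition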
# RGS4 uninduced: carbachol calcium response in non-induced M3R cells, confirmation, counter-screen for RGS4 inhibitor project, cell-based, HEK293 M3R. AID 493000, 2010. 20% of 1,900 active. carbachol calcium Fluo-4; submaximal (EC20) carbachol stimulus; buffer wells 0%, carbachol control wells 100%. shares compounds with RGS4 inh. activity (percent), % at 10 µM; call rule not given here;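 also: RGS4 induction absent so cells express M3R without RGS4; higher means more calcium signal and flags a non-specific hit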
# RGS4 inh ctr2: signal in non-induced cells without carbachol, RGS4 inhibitor counter-screen | shares compounds with RGS4 inh | HEK293 M3R/RGS4 non-induced, Fluo-4 calcium, no carbachol; normalised: buffer wells 0%, carbachol wells 100% | calcium response (agonist-mode artifact), % at 10 µM | 22% of 1,900 active | AID 493001;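 active = duplicate-averaged calcium rise in uninduced cells above buffer wells' mean plus 5 SD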
# * = called active by the depositor; i = inactive; . = no result shown.
SMILES,MrgX1 ag,Lipid droplet,RGS4 inh,MrgX1 antag,MrgX1 allo act,RGS4 pot,RGS4 block valid,RGS4 uninduced,RGS4 inh ctr2
O=S1(=O)CCOCCCN1Cc1ccccc1,i,-2,i,i,i,i,.,.,.
O=C(NCc1ccccc1)c1nc2c(nnn2Cc2cccc(Cl)c2)c(=O)[nH]1,i,2,4.9*,i,i,i,22%*,i,i
O=C(O)c1ccc(Nc2cc(Cl)c3nonc3c2[N+](=O)[O-])cc1,i,18,i,i,i,i,.,.,.
COCCN(C(=O)COC(=O)CCOc1ccccc1C)c1c(N)n(Cc2ccccc2)c(=O)[nH]c1=O,i,.,i,i,i,i,.,.,.
Nc1sc(-c2ccccc2)cc1C(=O)N/N=C/c1ccc(Cl)cc1,i,4,4.7*,i,i,i,14%*,28%*,i
O=C(CN1C(=O)C(=O)c2ccccc21)c1ccccc1,i,-7,i,i,i,i,.,.,.
CC(C)n1c2ccccc2c2nnc(SCC(=O)Nc3ccccc3C(=O)O)nc21,i,5,i,i,i,i,.,.,.
Cc1ccc(C(=O)N/C(=C\c2cccs2)C(=O)N2CCOCC2)cc1C,i,12,i,i,i,i,.,.,.
COc1ccc(Nc2nc(NC(C)(C)C)nc(N3CCCC3)n2)c(OC)c1,i,.,i,i,i,i,i,i,i
COc1ccc(/C=N/NC(=O)c2nnn(-c3nonc3N)c2-c2cccc(OC)c2)cc1,i,-11,i,i,7.2*,i,.,30%*,8.0%*
Cc1ccc(C(=O)N2CCC(C(=O)Nc3cccc([N+](=O)[O-])c3)CC2)cc1,i,4,i,i,i,i,.,.,.
O=S(=O)(C/C(=C/CO)S(=O)(=O)c1ccccc1)c1ccccc1,34*,.,10*,i,i,i,38%*,36%*,16%*
CCCOc1ccc(/C=c2\sc3nc(-c4ccco4)nn3c2=O)cc1OCC,i,0,i,i,i,i,i,i,154%*
Cc1cc(C)c2nc(NNC(=O)c3ccc(S(=O)(=O)N4CCc5ccccc5C4)cc3)sc2c1,i,-9,6.5*,i,i,i,11%*,i,i
COc1ccc(N2CCN(Cc3nc(N)nc(Nc4ccc(C)c(Cl)c4)n3)CC2)cc1,i,2,i,i,i,i,i,i,i
Cn1c(CNC(=O)CNC(=O)c2ccccc2F)cc(=O)n(C)c1=O,i,-2,i,i,i,i,.,.,.
Cc1ccc(/C=C/C(=O)NCc2ccc3c(c2)OCO3)o1,i,31,5.6*,i,i,i,10%*,i,i
